Values joined by “and” are separate entries in the source; they are usually repeats but may differ in a detail not shown here. Equal entries are not always repeated.
What was measured:
Format in all cases: toxicity, cell-based
Fibroblast [1] = assay: Multiplex assay against human fibroblast; conditions: 1 µM, compound concentration 1 uM
How it was run: (§1)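 Four dyes were applied at seeding to live cells: Hoechst33342, BioTracker Green Microtubule Cytoskeleton Dye, MitoTracker Red and Annexin V Alexa Fluor 680. Imaging after compound addition used a CQ1 microscope at 37°C and 5% CO2. CellPathfinder machine-learning gating then sorted cells into Hoechst high-intensity objects or normal cells, normal cells into healthy, pyknosed or fragmented nuclei, and pyknosed cells into mitotic or apoptotic, with tubulin, mitochondrial-mass and membrane-permeability phenotypes given as per cents of healthy-nucleus cells.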

HEK-293T [2] = assay: Multiplex assay against HEK293T; conditions: human, 1 µM, compound concentration 1 uM; how it was run: as §1;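 on Population Tubulin-Different-Phenotype (%): share of the cells with healthy nuclei that show this phenotype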
U2OS [3] = assay: Multiplex assay against U2OS; conditions: human, 1 µM, compound concentration 1 uM; how it was run: as §1
HEK-293T [4] = assay: Incucyte cell viability with HEK293T; conditions: human, 10 µM, compound concentration 10 uM; further: filed as whole numbers so only -1 and 0 and 1 occur
Fibroblast [5] = assay: Incucyte cell viability with human fibroblast; conditions: 10 µM, compound concentration 10 uM; further: filed as whole numbers so only -1 and 0 and 1 occur
U2OS [6] = assay: Incucyte cell viability with U2OS; conditions: human, 10 µM, compound concentration 10 uM; further: filed as whole numbers so only -1 and 0 and 1 occur
[7] = 0 h, replicate number 1, timepoint 0 hours
[8] = 0 h, replicate number 2, timepoint 0 hours
[9] = 6 h, replicate number 1, timepoint 6 hours
[10] = 12 h, replicate number 1, timepoint 12 hours
[11] = 18 h, replicate number 1, timepoint 18 hours
[12] = 24 h, replicate number 1, timepoint 24 hours

## CNC(=O)Nc1ccc2c(c1)CC[C@@]21OC(=O)N(CC(=O)N(Cc2ccc(F)cc2)[C@@H](C)C(F)(F)F)C1=O [A-485]
Fibroblast [1]; 12 h, replicate 1
  Population Apoptotic (%): 50% and 76%
  Population Fragmented Nuclei (%): 17% and 24%
  Population Healthy Nuclei (%): 59% and 61%
  Population Hoechst High Intensity Objects (%): 8% and 9%
  Population Mitotic Cells (%): 50% and 23%
  Population Normal (%): 91% and 90%
  Population Pyknosed Nuclei (%): 23% and 13%
  Total Cell Count: 243 and 214
Fibroblast [1]; 12 h, replicate 2
  Population Fragmented Nuclei (%): 53% and 66%
  Population Healthy Nuclei (%): 39% and 24%
  Population Hoechst High Intensity Objects (%): 37% and 49%
  Population Membrane Permeable-Phenotype (%): 11% and 33%
  Population Mitochondria Different-Phenotype (%): 17% and 25%
  Population Normal (%): 62% and 50%
  Population Pyknosed Nuclei (%): 6% and 10%
  Population Tubulin-Different-Phenotype (%): 23% and 66%
  Total Cell Count: 69 and 99
Fibroblast [1]; 24 h, replicate 1
  Population Apoptotic (%): 73% and 48%
  Population Fragmented Nuclei (%): 17% and 22%
  Population Healthy Nuclei (%): 64% and 59%
  Population Hoechst High Intensity Objects (%): 9% and 11%
  Population Membrane Permeable-Phenotype (%): 17% and 11%
  Population Mitotic Cells (%): 26% and 51%
  Population Normal (%): 90% and 88%
  Population Pyknosed Nuclei (%): 17%
  Population Tubulin-Different-Phenotype (%): 9%
  Total Cell Count: 251 and 207
Fibroblast [1]; 24 h, replicate 2
  Population Apoptotic (%): 50%
  Population Fragmented Nuclei (%): 51% and 62%
  Population Healthy Nuclei (%): 37% and 29%
  Population Hoechst High Intensity Objects (%): 39% and 51%
  Population Mitochondria Different-Phenotype (%): 0% and 21%
  Population Mitotic Cells (%): 50%
  Population Normal (%): 60% and 48%
  Population Pyknosed Nuclei (%): 10% and 8%
  Population Tubulin-Different-Phenotype (%): 21% and 42%
  Total Cell Count: 61 and 99
HEK-293T [2]; 12 h, replicate 1
  Population Apoptotic (%): 15% and 30%
  Population Fragmented Nuclei (%): 18% and 22%
  Population Healthy Nuclei (%): 55% and 56%
  Population Hoechst High Intensity Objects (%): 16% and 23%
  Population Mitochondria Different-Phenotype (%): 8% and 7%
  Population Mitotic Cells (%): 84% and 69%
  Population Normal (%): 83% and 76%
  Population Pyknosed Nuclei (%): 26% and 20%
  Total Cell Count: 630 and 586
HEK-293T [2]; 12 h, replicate 2
  Population Apoptotic (%): 6% and 12%
  Population Fragmented Nuclei (%): 5% and 8%
  Population Healthy Nuclei (%): 85% and 87%
  Population Hoechst High Intensity Objects (%): 2%
  Population Mitochondria Different-Phenotype (%): 20% and 9%
  Population Mitotic Cells (%): 93% and 87%
  Population Normal (%): 97%
  Population Pyknosed Nuclei (%): 8% and 4%
  Total Cell Count: 1495 and 1775
HEK-293T [2]; 24 h, replicate 1
  Population Apoptotic (%): 21% and 25%
  Population Fragmented Nuclei (%): 18%
  Population Healthy Nuclei (%): 62% and 73%
  Population Hoechst High Intensity Objects (%): 11% and 16%
  Population Membrane Permeable-Phenotype (%): 14% and 9%
  Population Mitochondria Different-Phenotype (%): 15% and 6%
  Population Mitotic Cells (%): 78% and 74%
  Population Normal (%): 88% and 83%
  Population Pyknosed Nuclei (%): 18% and 8%
  Population Tubulin-Different-Phenotype (%): 74%
  Total Cell Count: 539 and 610
HEK-293T [2]; 24 h, replicate 2
  Population Apoptotic (%): 10% and 4%
  Population Fragmented Nuclei (%): 14% and 24%
  Population Healthy Nuclei (%): 81% and 72%
  Population Hoechst High Intensity Objects (%): 5% and 3%
  Population Membrane Permeable-Phenotype (%): 16% and 10%
  Population Mitotic Cells (%): 89% and 95%
  Population Normal (%): 94% and 96%
  Population Pyknosed Nuclei (%): 4% and 2%
  Total Cell Count: 1741 and 2832
U2OS [3]; 12 h, replicate 1
  Population Apoptotic (%): 30% and 62%
  Population Fragmented Nuclei (%): 2% and 8%
  Population Healthy Nuclei (%): 91% and 85%
  Population Hoechst High Intensity Objects (%): 4%
  Population Mitochondria Different-Phenotype (%): 14% and 16%
  Population Mitotic Cells (%): 70% and 37%
  Population Normal (%): 95%
  Population Pyknosed Nuclei (%): 5% and 6%
  Population Tubulin-Different-Phenotype (%): 58% and 20%
  Total Cell Count: 185 and 139
U2OS [3]; 12 h, replicate 2
  Population Apoptotic (%): 20% and 0%
  Population Fragmented Nuclei (%): 10% and 7%
  Population Healthy Nuclei (%): 76% and 88%
  Population Hoechst High Intensity Objects (%): 6% and 8%
  Population Mitochondria Different-Phenotype (%): 23% and 22%
  Population Mitotic Cells (%): 80% and 100%
  Population Normal (%): 93% and 91%
  Population Pyknosed Nuclei (%): 12% and 4%
  Total Cell Count: 82 and 103
U2OS [3]; 24 h, replicate 1
  Population Fragmented Nuclei (%): 5% and 4%
  Population Healthy Nuclei (%): 88% and 90%
  Population Hoechst High Intensity Objects (%): 0% and 2%
  Population Membrane Permeable-Phenotype (%): 24% and 13%
  Population Mitochondria Different-Phenotype (%): 10% and 11%
  Population Mitotic Cells (%): 93% and 66%
  Population Normal (%): 99% and 97%
  Population Pyknosed Nuclei (%): 6% and 4%
  Population Tubulin-Different-Phenotype (%): 22% and 28%
  Total Cell Count: 230 and 188
U2OS [3]; 24 h, replicate 2
  Population Apoptotic (%): 35% and 66%
  Population Fragmented Nuclei (%): 9% and 3%
  Population Healthy Nuclei (%): 77% and 94%
  Population Hoechst High Intensity Objects (%): 6% and 11%
  Population Membrane Permeable-Phenotype (%): 14% and 11%
  Population Mitochondria Different-Phenotype (%): 19% and 18%
  Population Mitotic Cells (%): 64% and 33%
  Population Normal (%): 93% and 88%
  Population Tubulin-Different-Phenotype (%): 13% and 11%
  Total Cell Count: 114 and 147
HEK-293T [4]; [7]
  Growth Rate: 0
HEK-293T [4]; [8]
  Growth Rate: 1
HEK-293T [4]; [9]
  Growth Rate: 0
HEK-293T [4]; [10]
  Growth Rate: 0
HEK-293T [4]; [11]
  Growth Rate: 0
HEK-293T [4]; [12]
  Growth Rate: 0
Fibroblast [5]; [7]
  Growth Rate: 0
Fibroblast [5]; [9]
  Growth Rate: 0
Fibroblast [5]; [10]
  Growth Rate: 0
Fibroblast [5]; 12 h, replicate number 2, timepoint 12 hours
  Growth Rate: 1
Fibroblast [5]; [11]
  Growth Rate: 0
Fibroblast [5]; [12]
  Growth Rate: 1
Fibroblast [5]; 24 h, replicate number 2, timepoint 24 hours
  Growth Rate: 0
U2OS [6]; [7]
  Growth Rate: 1
U2OS [6]; [8]
  Growth Rate: 0
U2OS [6]; [9]
  Growth Rate: 0
U2OS [6]; [10]
  Growth Rate: 1
U2OS [6]; [11]
  Growth Rate: 1
U2OS [6]; [12]
  Growth Rate: 1
